Source: ChEMBL document CHEMBL1139231 (J Med Chem, 2007)
Active and inactive are the calls of the source. The calls are words filed in the database; no cut-off is given here.

Columns and labels:
[1] = target: T1, Sodium-dependent serotonin transporter (Homo sapiens, UniProt P31645); assay: Displacement of [125I]RTI-55 from human SERT expressing HEK293 cells; type: cell-based
Method in brief: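 Membranes from HEK293 cells stably expressing human DAT or SERT (lysed in hypotonic HEPES/EDTA, pelleted, resuspended in 0.32 M sucrose) preincubated with drug 10 min at rt, then [125I]RTI-55 added; 90 min rt in dark; filtration, scintillation counting. Krebs-HEPES buffer pH 7.4. Nonspecific: 5 µM mazindol (DAT) or 5 µM imipramine (SERT). Duplicate points, ≥3 experiments.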

[2] = target: T2, Sodium-dependent dopamine transporter (Homo sapiens, UniProt Q01959); assay: Inhibition of [3H]DA uptake at human DAT expressing HEK293 cells; type: cell-based
T2 sequence (Q01959 whole entry): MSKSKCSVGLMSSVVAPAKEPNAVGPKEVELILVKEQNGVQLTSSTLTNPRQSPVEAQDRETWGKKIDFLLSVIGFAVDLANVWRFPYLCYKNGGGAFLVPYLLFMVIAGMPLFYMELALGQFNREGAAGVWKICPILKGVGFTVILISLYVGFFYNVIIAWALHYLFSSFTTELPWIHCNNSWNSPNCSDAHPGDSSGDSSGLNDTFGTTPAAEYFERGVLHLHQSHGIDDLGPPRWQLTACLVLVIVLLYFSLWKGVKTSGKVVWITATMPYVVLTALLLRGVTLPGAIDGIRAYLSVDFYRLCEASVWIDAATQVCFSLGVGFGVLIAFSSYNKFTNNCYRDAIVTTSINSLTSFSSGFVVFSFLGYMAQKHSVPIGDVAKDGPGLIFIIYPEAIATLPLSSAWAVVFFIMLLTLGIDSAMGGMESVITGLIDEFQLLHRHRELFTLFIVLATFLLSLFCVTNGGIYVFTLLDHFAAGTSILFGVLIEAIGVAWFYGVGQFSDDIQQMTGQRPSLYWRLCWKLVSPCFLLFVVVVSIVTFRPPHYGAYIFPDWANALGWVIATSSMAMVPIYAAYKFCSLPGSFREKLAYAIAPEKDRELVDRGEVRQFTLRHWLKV
Method in brief: (§1)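 Intact HEK293 cells stably expressing human SERT or DAT, scraped and triturated, preincubated with drug 10 min at 25 °C in Krebs-HEPES pH 7.4; [3H]5-HT or [3H]DA (20 nM final) added for 10 min; filtration, scintillation counting. Nonspecific: 5 µM imipramine (SERT) or 5 µM mazindol (DAT). Triplicate points, ≥3 experiments.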

[3] = target: T1, Sodium-dependent serotonin transporter; assay: Inhibition of [3H]5-HT uptake into human SERT expressing HEK293 cells; type: cell-based; method in brief: as §1
[4] = target: T3, Sodium-dependent noradrenaline transporter (Homo sapiens, UniProt P23975); assay: Displacement of [125I]RTI-55 from human NET expressing HEK293 cells; type: cell-based
T3 sequence (P23975 whole entry): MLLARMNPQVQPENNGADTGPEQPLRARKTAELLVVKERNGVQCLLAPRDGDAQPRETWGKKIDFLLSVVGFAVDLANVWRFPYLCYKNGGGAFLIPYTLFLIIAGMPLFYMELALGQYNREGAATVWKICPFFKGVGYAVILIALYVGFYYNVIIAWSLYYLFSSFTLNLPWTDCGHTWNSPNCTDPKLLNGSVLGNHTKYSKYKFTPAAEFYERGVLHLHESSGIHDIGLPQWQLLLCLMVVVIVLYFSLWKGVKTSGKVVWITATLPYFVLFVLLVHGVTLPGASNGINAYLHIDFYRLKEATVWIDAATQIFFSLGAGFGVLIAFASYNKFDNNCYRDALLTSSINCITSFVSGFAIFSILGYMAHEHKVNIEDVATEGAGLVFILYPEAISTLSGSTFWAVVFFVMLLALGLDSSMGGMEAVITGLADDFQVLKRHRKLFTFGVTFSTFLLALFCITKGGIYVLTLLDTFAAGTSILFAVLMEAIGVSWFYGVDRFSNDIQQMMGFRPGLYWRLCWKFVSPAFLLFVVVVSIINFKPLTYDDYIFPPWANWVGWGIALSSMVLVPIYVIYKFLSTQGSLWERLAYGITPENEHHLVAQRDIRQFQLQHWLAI

[5] = target: T2, Sodium-dependent dopamine transporter; assay: Displacement of [125I]RTI-55 from human DAT expressing HEK293 cells; type: cell-based
[6] = target: T3, Sodium-dependent noradrenaline transporter; assay: Inhibition of [3H]NE uptake into human NET expressing HEK293 cells; type: cell-based
[7] = tested on: Mus musculus; assay: Effect on locomotor activity in Swiss-Webster mouse at 30 mg/kg; type: functional, organism-based; parameters: dose 30 mg/kg
Method in brief: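 Nonhabituated male Swiss-Webster mice (Hsd:ND4, 2-3 months), groups of eight, dosed ip (vehicle deionized water) immediately before testing; horizontal photobeam interruptions counted per 10 min over 8 h, one mouse per chamber, starting 2 h after lights on; compared with vehicle, p < 0.05.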

T1 sequence (P31645 whole entry): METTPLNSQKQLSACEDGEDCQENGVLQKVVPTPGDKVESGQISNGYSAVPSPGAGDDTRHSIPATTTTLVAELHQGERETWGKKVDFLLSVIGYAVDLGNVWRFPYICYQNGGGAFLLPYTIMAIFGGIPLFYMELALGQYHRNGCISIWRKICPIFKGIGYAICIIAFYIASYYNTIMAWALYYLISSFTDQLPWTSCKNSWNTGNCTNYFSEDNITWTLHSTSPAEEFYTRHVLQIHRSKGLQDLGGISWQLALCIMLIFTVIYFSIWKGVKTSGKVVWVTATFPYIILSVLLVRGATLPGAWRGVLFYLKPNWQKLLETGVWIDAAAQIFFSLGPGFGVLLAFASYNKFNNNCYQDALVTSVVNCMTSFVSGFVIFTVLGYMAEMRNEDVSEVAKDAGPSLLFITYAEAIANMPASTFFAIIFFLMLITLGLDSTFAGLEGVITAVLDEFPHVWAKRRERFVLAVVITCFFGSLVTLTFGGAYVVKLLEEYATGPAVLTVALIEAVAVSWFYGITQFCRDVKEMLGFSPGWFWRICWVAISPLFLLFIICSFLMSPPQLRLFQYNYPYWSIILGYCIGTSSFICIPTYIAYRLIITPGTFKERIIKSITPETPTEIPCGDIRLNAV

Compound | Ki [1] [µM] | IC50 [2] [µM] | IC50 [3] [µM] | Ki [4] [µM] | Ki [5] [µM] | IC50 [6] [µM] | Activity [7]
CCC(c1ccc(Cl)cc1)C1CCCCN1 (stereo not given) | 4.2 | 2.8 | 4.1 | > 9.2 | 1.8 | 1.3 | –
COc1cccc(C(CC(C)C)C2CCCCN2)c1 (stereo in doubt; form 1) | 4.2 | 0.035 | 2.7 | 3.8 | 0.022 | 0.33 | –
CC(C)CC(c1cccc(Cl)c1)C1CCCCN1 (stereo in doubt; form 1) | – | 0.0028 | 2.1 | 0.023 | 0.0037 | 0.014 | –
CCCCCC(c1ccc(Cl)cc1)C1CCCCN1 (stereo in doubt; form 1) | 2.2 | 0.045 | 1.5 | 0.16 | 0.023 | 0.049 | –
COC(=O)C(c1ccccc1)C1CCCCN1 (stereo not given) [METHYLPHENIDATE] | – | – | 5.1 | 0.66 | – | 0.061 | –
CC(c1ccc(Cl)cc1)C1CCCCN1 (stereo in doubt; form 1) | 4.9 | 0.022 | 1.9 | 0.36 | 0.18 | 0.035 | –
CCCC(c1ccc(Cl)c(Cl)c1)C1CCCCN1 (stereo in doubt; form 2) | 0.45 | 0.088 | 0.18 | 0.03 | 0.043 | 0.047 | –
Clc1ccc(C(CCCc2ccccc2)C2CCCCN2)cc1 (stereo in doubt; form 1) | 0.7 | 0.29 | 1.6 | 0.49 | 0.44 | 0.6 | –
CC(C)CC(c1ccc(Cl)cc1)C1CCCCN1 (stereo in doubt; form 1) | – | – | – | – | – | – | Active
CC(C)CC(c1cccc(Cl)c1)C1CCCCN1 (stereo in doubt; form 2) | – | 0.088 | 0.87 | 0.34 | 0.14 | 0.073 | –
CC(C)CC(c1ccc(Cl)c(Cl)c1)C1CCCCN1 (stereo in doubt; form 1) | 1.6 | 0.0055 | 1.1 | 0.025 | 0.001 | 0.009 | –
CCCCC(c1ccc(Cl)c(Cl)c1)C1CCCCN1 (stereo in doubt; form 2) | 1.1 | 0.067 | 0.55 | 0.031 | 0.029 | 0.063 | –
CC(C)(C)CC(c1ccc(Cl)cc1)C1CCCCN1 (stereo not given) | – | – | > 8.3 | > 5.5 | – | – | –
CCC(CC)C(c1ccc(Cl)cc1)C1CCCCN1 (stereo in doubt; form 2) | 4.8 | 1.2 | > 9.6 | 4.3 | > 5.7 | 3.8 | –
CC(C)CC(c1ccc(Cl)c(Cl)c1)C1CCCCN1C (stereo not given) | – | – | – | – | – | 0.028 | –
Clc1ccc(C(CCCc2ccccc2)C2CCCCN2)cc1 (stereo in doubt; form 2) | 1.5 | 1.4 | 1.2 | 1.5 | 2.9 | 1.7 | –
COc1ccc(C(CC(C)C)C2CCCCN2)cc1 (stereo in doubt; form 2) | 0.95 | 0.4 | 1.2 | 16 | 0.77 | 1.6 | –
CC(C)CC(c1ccc(Cl)cc1)C1CCCCN1 (stereo in doubt; form 2) | – | 0.38 | – | 4.5 | 0.17 | 0.75 | –

Compound | Ki [1] [µM] | IC50 [2] [µM] | IC50 [3] [µM] | Ki [4] [µM] | Ki [5] [µM] | IC50 [6] [µM] | Activity [7]
COc1ccc(C(CC(C)C)C2CCCCN2)cc1 (stereo in doubt; form 1) | 2.8 | 0.025 | 3.5 | 3.1 | 0.052 | 0.41 | –
CCC(CC)C(c1ccc(Cl)cc1)C1CCCCN1 (stereo in doubt; form 1) | 3.9 | 0.24 | > 9.4 | 0.97 | 0.4 | 0.33 | –
CC(=O)C(c1ccccc1)C1CCCCN1 (stereo not given) | 7.8 | 0.19 | > 9.7 | 2.7 | 0.37 | 0.22 | –
CC(C)CC(c1ccc(Cl)c(Cl)c1)C1CCCCN1 (stereo in doubt; form 2) | 0.45 | 0.013 | 0.29 | 0.12 | 0.031 | 0.019 | –
CCCC(c1ccc(Cl)cc1)C1CCCCN1 (stereo not given) | 2.7 | 0.0074 | 2.9 | 0.2 | 0.011 | 0.05 | –
Clc1ccc(C(CCc2ccccc2)C2CCCCN2)cc1 (stereo not given) | 1.8 | – | 0.21 | – | – | – | –
COC(=O)C(c1ccc(Cl)cc1)C1CCCCN1 (stereo in doubt; form 1) | – | – | > 9.8 | – | – | – | –
COC(=O)C(c1ccc(Cl)cc1)C1CCCCN1 (stereo in doubt; form 2) | – | – | > 10000 | > 6.1 | – | – | –
COc1cccc(C(CC(C)C)C2CCCCN2)c1 (stereo in doubt; form 2) | 3.8 | 0.14 | 2.6 | 12 | 0.95 | 1.4 | –
CC(C)C(c1ccc(Cl)cc1)C1CCCCN1 (stereo not given) | > 10000 | – | – | > 10000 | – | – | –
Clc1ccc(C(Cc2ccccc2)C2CCCCN2)cc1 (stereo not given) | – | – | – | – | – | > 8.8 | –
CCCC(c1ccc(Cl)c(Cl)c1)C1CCCCN1 (stereo in doubt; form 1) | 1.8 | 0.0045 | 0.56 | 0.0039 | 0.00097 | 0.0081 | –
CCCCC(c1ccc(Cl)c(Cl)c1)C1CCCCN1 (stereo in doubt; form 1) | 1.3 | 0.0057 | 1.4 | 0.012 | 0.0023 | 0.027 | –
CC(C)CCC(c1ccc(Cl)cc1)C1CCCCN1 (stereo in doubt; form 1) | 5 | 0.014 | 7.3 | 0.83 | 0.0036 | 0.21 | –
CC(C)CCC(c1ccc(Cl)cc1)C1CCCCN1 (stereo in doubt; form 2) | 6.7 | 0.68 | > 8.3 | 12 | 0.51 | 3 | –
CC(C)CC(c1ccc(C(C)C)cc1)C1CCCCN1 (stereo not given) | – | > 9.1 | – | – | > 6.5 | > 8.7 | –
CCCCCC(c1ccc(Cl)cc1)C1CCCCN1 (stereo in doubt; form 2) | 3.6 | 0.65 | 1.7 | 1.5 | 0.87 | 0.86 | –
CC(c1ccc(Cl)cc1)C1CCCCN1 (stereo in doubt; form 2) | > 9.1 | 1.5 | 4.7 | > 6.3 | > 3.9 | 3.2 | –
